2 compounds from ChEMBL document CHEMBL4014350, “Alkoxyurea-Based Histone Deacetylase Inhibitors Increase Cisplatin Potency in Chemoresistant Cancer Cell Lines” (J Med Chem, 2017) can be followed below.

The source made the active and inactive calls. The calls are words filed in the database; no cut-off is given here. Bounds are passed on as bounds.

Assay [1] deals with T1, Histone deacetylase 1/6 (Homo sapiens) (UniProt Q13547+Q9UBN7). As to the kind of experiment: Inhibition of HDAC1/HDAC6 in human Cal27CisR cells assessed as potentiation of cisplatin-induced cytotoxicity by measuring fold reduction in cisplatin IC50 at 0.5 uM preincubated for 48 hrs followed by cisplatin treatment measured after 72 hrs by MTT assay relative to cisplatin alone. It counts as cell-based. In short, it runs like this: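 Cal27CisR cells were pretreated 48 h with 0.5 μM inhibitor, then exposed to increasing cisplatin concentrations for 72 h, with IC50 by MTT. The shift factor is the IC50 of cisplatin alone divided by the IC50 of the combination. Data are mean ± SEM of pooled independent experiments (at least three), each in triplicate, and significance was tested by t test (p < 0.05).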
On the technique in general: Tetrazolium assays rely on reduction of a dye to a coloured formazan, in cell work by metabolically active cells.

Assay [2] relates to CAL-27. As to the kind of experiment: Potentiation of 0.316 uM cisplatin-induced cytotoxicity against human CAL27 cells assessed as decrease in cell viability by measuring combination index at 700 uM preincubated for 48 hrs followed by cisplatin treatment measured after 72 hrs by MTT assay. The assay is classed as functional. As to conditions: in the assay text read “at 700 nM” for “at 700 uM”. In short, it runs like this: (§1)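 Cal27 and cisplatin-resistant Cal27CisR cells were preincubated with the HDAC inhibitor for 48 h, then given cisplatin in combination. Viability was read by MTT after 72 h. The combination index was computed by the Chou–Talalay method: CI > 1 is antagonism, CI = 1 is additive, and CI < 0.9 is synergism. Points with fraction affected below 0.20 were flagged.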

Assay [3] concerns CAL-27. Nature of the assay: Potentiation of 1 uM cisplatin-induced cytotoxicity against human CAL27 cells assessed as decrease in cell viability by measuring combination index at 200 uM preincubated for 48 hrs followed by cisplatin treatment measured after 72 hrs by MTT assay. It counts as functional. In short, it runs like this:
as §1

Assay [4] relates to CAL-27. Nature of the assay: Potentiation of 2 uM cisplatin-induced cytotoxicity against human CAL27 cells assessed as decrease in cell viability by measuring combination index at 200 uM preincubated for 48 hrs followed by cisplatin treatment measured after 72 hrs by MTT assay. It counts as functional. As to conditions: in the assay text read “at 200 nM” for “at 200 uM”. Summed up: (§2)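 HDAC inhibitor was added 48 h before cisplatin, then cells were exposed to cisplatin for 72 h and viability was read by MTT assay. Combination index was computed by the Chou–Talalay method: CI > 1 is antagonism, CI = 1 additive, CI < 0.9 synergism. Points with fraction affected below 0.20 were flagged.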

Assay [5] has as its system CAL-27. As to the kind of experiment: Potentiation of 2 uM cisplatin-induced cytotoxicity against human CAL27 cells assessed as decrease in cell viability by measuring combination index at 300 uM preincubated for 48 hrs followed by cisplatin treatment measured after 72 hrs by MTT assay. It counts as functional. The settings on record: in the assay text read “at 300 nM” for “at 300 uM”. Summed up: as §2

Assay [6] deals with CAL-27. Nature of the assay: Potentiation of 2 uM cisplatin-induced cytotoxicity against human CAL27 cells assessed as decrease in cell viability by measuring combination index at 400 uM preincubated for 48 hrs followed by cisplatin treatment measured after 72 hrs by MTT assay. It counts as functional. As to conditions: in the assay text read “at 400 nM” for “at 400 uM”. Summed up:
as §2

Assay [7] deals with CAL-27. As to the kind of experiment: Potentiation of 1 uM cisplatin-induced cytotoxicity against human CAL27 cells assessed as decrease in cell viability by measuring combination index at 100 uM preincubated for 48 hrs followed by cisplatin treatment measured after 72 hrs by MTT assay. It counts as functional. As to conditions: in the assay text read “at 100 nM” for “at 100 uM”. In short, it runs like this:
as §1

In assay [8] the test system is CAL-27. As to the kind of experiment: Potentiation of 0.5 uM cisplatin-induced cytotoxicity against human CAL27 cells assessed as decrease in cell viability by measuring combination index at 300 uM preincubated for 48 hrs followed by cisplatin treatment measured after 72 hrs by MTT assay. It counts as functional. The settings on record: in the assay text read “at 300 nM” for “at 300 uM”. In short, it runs like this: as §1

The subject of assay [9] is CAL-27. As to the kind of experiment: Potentiation of 0.316 uM cisplatin-induced cytotoxicity against human CAL27 cells assessed as decrease in cell viability by measuring combination index at 200 uM preincubated for 48 hrs followed by cisplatin treatment measured after 72 hrs by MTT assay. It counts as functional. The settings on record: in the assay text read “at 200 nM” for “at 200 uM”. Summed up: as §1

Assay [10] relates to CAL-27. Nature of the assay: Potentiation of 5 uM cisplatin-induced cytotoxicity against human CAL27 cells assessed as decrease in cell viability by measuring combination index at 200 uM preincubated for 48 hrs followed by cisplatin treatment measured after 72 hrs by MTT assay. As to conditions: in the assay text read “at 200 nM” for “at 200 uM”. The assay is classed as functional. In short, it runs like this:
as §2

Assay [11] addresses T1, Histone deacetylase 1/6 (Homo sapiens). As to the kind of experiment: Inhibition of HDAC1/HDAC6 in human Cal27CisR cells assessed as potentiation of 3.16 uM cisplatin-induced cytotoxicity by measuring combination index at 400 uM preincubated for 48 hrs followed by cisplatin treatment measured after 72 hrs by MTT assay. The assay is classed as cell-based. Summed up: as §1

Assay [12] has the same target. Nature of the assay: Inhibition of HDAC1/HDAC6 in human Cal27CisR cells assessed as potentiation of 10 uM cisplatin-induced cytotoxicity by measuring combination index at 100 uM preincubated for 48 hrs followed by cisplatin treatment measured after 72 hrs by MTT assay. The assay is classed as cell-based. Summed up:
(§3)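 Cal27CisR cells preincubated 48 h with the HDAC inhibitor, then exposed to cisplatin for 72 h. Viability read by MTT. Combination index calculated by the Chou–Talalay method: CI > 1 antagonism, CI = 1 additive, CI < 0.9 synergism. Points with fraction affected below 0.20 are flagged. Values are the mean of three experiments.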

For assay [13] the target is unchanged. As to the kind of experiment: Inhibition of HDAC1/HDAC6 in human Cal27CisR cells assessed as potentiation of 10 uM cisplatin-induced cytotoxicity by measuring combination index at 400 uM preincubated for 48 hrs followed by cisplatin treatment measured after 72 hrs by MTT assay. The assay is classed as cell-based. In short, it runs like this:
as §3

For assay [14] the target is unchanged. As to the kind of experiment: Inhibition of HDAC1/HDAC6 in human Cal27CisR cells assessed as potentiation of cisplatin-induced apoptosis at 0.5 uM preincubated for 48 hrs followed by cisplatin treatment for 6 hrs measured after 24 hrs by propidium iodide dye-based flow cytometry (reference value: 20.3%). The assay is classed as cell-based. Also noted: scale not given: the % may be the effect or the level left. A general note: A flow cytometer gives signals particle by particle.

Assay [15] deals with CAL-27. As to the kind of experiment: Induction of apoptosis in human CAL27 cells at 1 uM for 48 hrs by propidium iodide dye-based flow cytometry. The assay is classed as functional, cell-based.
The target in assay [16] is T1, Histone deacetylase 1/6 (Homo sapiens). Nature of the assay: Inhibition of HDAC1/HDAC6 in human Cal27CisR cells assessed as potentiation of 5 uM cisplatin-induced cytotoxicity by measuring combination index at 100 nM preincubated for 48 hrs followed by cisplatin treatment measured after 72 hrs by MTT assay.
Assay [17] shares this target. As to the kind of experiment: Inhibition of HDAC1/HDAC6 in human Cal27CisR cells assessed as potentiation of 5 uM cisplatin-induced cytotoxicity by measuring combination index at 200 nM preincubated for 48 hrs followed by cisplatin treatment measured after 72 hrs by MTT assay.
Assay [18] has the same target. As to the kind of experiment: Inhibition of HDAC1/HDAC6 in human Cal27CisR cells assessed as potentiation of 5 uM cisplatin-induced cytotoxicity by measuring combination index at 300 nM preincubated for 48 hrs followed by cisplatin treatment measured after 72 hrs by MTT assay.
Assay [19] has the same target. Nature of the assay: Inhibition of HDAC1/HDAC6 in human Cal27CisR cells assessed as potentiation of 20 uM cisplatin-induced cytotoxicity by measuring combination index at 200 nM preincubated for 48 hrs followed by cisplatin treatment measured after 72 hrs by MTT assay.

T1 sequence (Q13547 whole entry, looked up): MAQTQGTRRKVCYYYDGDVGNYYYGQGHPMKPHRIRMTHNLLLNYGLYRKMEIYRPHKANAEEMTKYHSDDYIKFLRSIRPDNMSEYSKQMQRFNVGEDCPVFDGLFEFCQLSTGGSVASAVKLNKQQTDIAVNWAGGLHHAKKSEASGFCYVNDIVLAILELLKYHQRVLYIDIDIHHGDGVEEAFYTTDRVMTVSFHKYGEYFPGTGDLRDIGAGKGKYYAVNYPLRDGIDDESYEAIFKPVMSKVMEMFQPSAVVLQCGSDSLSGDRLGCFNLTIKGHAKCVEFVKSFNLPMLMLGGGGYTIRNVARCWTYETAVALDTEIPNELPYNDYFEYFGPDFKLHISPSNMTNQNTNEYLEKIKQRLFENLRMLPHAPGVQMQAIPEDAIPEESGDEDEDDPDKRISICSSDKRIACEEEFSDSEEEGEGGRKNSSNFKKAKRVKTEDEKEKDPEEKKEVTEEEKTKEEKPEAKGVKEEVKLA
T1 sequence (Q9UBN7 whole entry, looked up): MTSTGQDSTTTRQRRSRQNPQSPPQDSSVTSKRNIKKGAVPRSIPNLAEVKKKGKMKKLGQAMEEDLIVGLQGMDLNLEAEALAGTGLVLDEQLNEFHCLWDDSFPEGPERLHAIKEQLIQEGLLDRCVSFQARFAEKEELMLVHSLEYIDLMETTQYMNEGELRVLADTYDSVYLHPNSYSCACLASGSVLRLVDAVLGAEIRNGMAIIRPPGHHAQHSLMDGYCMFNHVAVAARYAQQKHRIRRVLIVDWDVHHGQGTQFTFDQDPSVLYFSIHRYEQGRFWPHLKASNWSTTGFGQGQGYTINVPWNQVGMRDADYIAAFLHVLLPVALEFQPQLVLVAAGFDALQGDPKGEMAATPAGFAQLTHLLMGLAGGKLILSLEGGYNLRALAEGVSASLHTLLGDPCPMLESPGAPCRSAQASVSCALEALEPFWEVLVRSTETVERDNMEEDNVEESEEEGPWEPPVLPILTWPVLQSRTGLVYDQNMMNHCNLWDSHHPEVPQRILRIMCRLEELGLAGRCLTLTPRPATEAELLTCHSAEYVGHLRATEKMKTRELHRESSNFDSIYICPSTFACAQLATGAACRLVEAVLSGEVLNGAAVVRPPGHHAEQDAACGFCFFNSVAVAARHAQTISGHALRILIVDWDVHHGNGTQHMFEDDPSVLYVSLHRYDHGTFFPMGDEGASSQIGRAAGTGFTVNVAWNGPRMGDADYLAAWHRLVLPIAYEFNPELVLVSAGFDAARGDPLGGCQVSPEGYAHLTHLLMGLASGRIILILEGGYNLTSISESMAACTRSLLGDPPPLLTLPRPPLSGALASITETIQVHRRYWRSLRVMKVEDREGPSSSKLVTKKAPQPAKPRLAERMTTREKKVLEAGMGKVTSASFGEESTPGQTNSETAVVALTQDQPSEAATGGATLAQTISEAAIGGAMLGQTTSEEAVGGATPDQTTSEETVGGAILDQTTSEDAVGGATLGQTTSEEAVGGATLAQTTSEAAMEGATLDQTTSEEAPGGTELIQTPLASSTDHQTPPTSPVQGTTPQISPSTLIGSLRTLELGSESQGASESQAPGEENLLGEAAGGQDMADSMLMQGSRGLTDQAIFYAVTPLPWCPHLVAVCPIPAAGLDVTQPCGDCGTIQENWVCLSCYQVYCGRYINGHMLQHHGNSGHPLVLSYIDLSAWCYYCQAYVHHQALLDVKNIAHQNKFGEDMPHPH

Regarding `COc1cc(NC(=O)NOCCCCCC(=O)NO)c2nccc(C)c2c1`, the fold change (FC) in assay [1] worked out at 8.2. The CI is reported as 0.68 in assay [2]; 0.76 in assay [3]; 0.39 in assay [4]; 0.31 in assay [5]; 0.27 in assay [6]; under 0.2 in [7]. Also, the CI was under 0.2 in [8]; under 0.2 in [9]; 0.29 in [10]; under 0.2 in assay [11]; under 0.2 in assay [12]; 0.26 in assay [13]. The CI in assay [16] was under 0.2; in assay [17], under 0.2; in [18] it was under 0.2; in [19], 0.33. Further, the Activity in assay [14] was found to be 59.7%. Besides, in assay [15], the result was inactive.

Regarding `COc1cc(NC(=O)NOCCCCCC(=O)NO)c2nc(OC)cc(C)c2c1`, in assay [1], the fold change (FC) worked out at 11.2. In addition, the CI in assay [2] is reported as 0.82; in assay [3] it was 0.82; in assay [4], 0.33; in assay [5] it was 0.38; in assay [6], 0.38; in assay [7], under 0.2. Moreover, the CI in assay [8] is under 0.2; in assay [9], under 0.2; in [10] it was 0.22; in assay [11] it was 0.3; in assay [12], 0.41; in assay [13], 0.16. For the same compound, the CI in assay [16] stood at 0.66; in assay [17], 0.38; in assay [18], 0.25; in assay [19], 0.19. The Activity in assay [14] amounted to 59.7%. Moreover, the outcome in [15] was inactive.
